Source: article PMC3262149 (Angewandte Chemie (International Ed. in English), 2011)
Square brackets hold non-standard residues; d marks the D form. Side chains are listed from the residue outwards. Peptide text beside a SMILES is read from it. * marks the point of attachment. X1 = O=C(CCS[C@@H]1O[C@H](CO)[C@H](O)[C@H](O)[C@H]1O)*; βGal = OC[C@H]1O[C@@H](*)[C@H](O)[C@@H](O)[C@H]1O; Mpa = O=C(O)CCS

Experiments:
[1] = biological target: T1, P. aeruginosa lectin LecA (Pseudomonas aeruginosa, UniProt Q05097); test: Isothermal titration calorimetry; format: binding; details: for n′ (stoichiometry, number of occupied lectin galactose binding sites per dendrimer) / ΔH / −T ΔS / r.p./n = (Kd(D-galactose)/Kd(ligand))/n: ITC; for n′ (stoichiometry, number of occupied lectin galactose binding sites per dendrimer) / ΔH / −T ΔS: 0.1 M Tris base, pH 7.5, 25 mM CaCl2, 25 °C, average of two independent runs; for r.p./n = (Kd(D-galactose)/Kd(ligand))/n: relative to D-galactose, per galactose residue
T1 sequence (Q05097 1-122): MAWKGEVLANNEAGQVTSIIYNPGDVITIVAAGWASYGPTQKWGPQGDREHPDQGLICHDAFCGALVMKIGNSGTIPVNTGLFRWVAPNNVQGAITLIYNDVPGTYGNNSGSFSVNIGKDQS

[2] = biological target: T1, P. aeruginosa lectin LecA; test: Hemagglutination inhibition assay; format: biochemical; details: relative to D-galactose
In short: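 Twofold serial dilutions of test compound were preincubated with LecA for 30 min at 4 °C. Rabbit erythrocytes (5 % solution in PBS) were then added and incubated 1 h at RT. MIC was taken as the highest dilution giving complete inhibition of hemagglutination.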

Row | n′ (stoichiometry, number of occupied lectin galactose binding sites per dendrimer) [1] | ΔH [1] [kcal/mol] | −T ΔS [1] [kcal/mol] | r.p./n = (Kd(D-galactose)/Kd(ligand))/n [1] | r.p./n, relative potency per galactose residue = (MIC(D-galactose)/MIC(ligand))/n [2] | SMILES | Kd [1] [nM]
1 | 1.1±0.1 | -8.9 ± 0.5 | 2.8 ± 0.5 | 2.7 | 2.8 | CC(C)S[C@@H]1O[C@H](CO)[C@H](O)[C@H](O)[C@H]1O [IPTG, isopropyl-β-thiogalactoside] | 
2 | 0.9±0 | -10.0 ± 0.1 | 3.4 ± 0.1 | 6.2 | 5.7 | O=[N+]([O-])c1ccc(O[C@@H]2O[C@H](CO)[C@H](O)[C@H](O)[C@H]2O)cc1 [NPG, p-nitrophenyl-β-galactoside] | 
3 | 1.1±0.1 | -8.4 ± 0.1 | 2.3 ± 0.4 |  |  | O=C[C@H](O)[C@@H](O)[C@@H](O)[C@H](O)CO [D-galactose] | 

Row | SMILES | n′ (stoichiometry, number of occupied lectin galactose binding sites per dendrimer) [1] | ΔH [1] [kcal/mol] | −T ΔS [1] [kcal/mol] | r.p./n = (Kd(D-galactose)/Kd(ligand))/n [1] | r.p./n, relative potency per galactose residue = (MIC(D-galactose)/MIC(ligand))/n [2] | Kd [1] [nM]
4 | CC[C@H](C)[C@H](NC(=O)[C@H](CCCCN)NC(=O)[C@H](Cc1ccccc1)NC(=O)[C@H](CCCCNC(=O)[C@H](CC(C)C)NC(=O)[C@@H]1CCCN1C(=O)[C@H](CCCCN)NC(=O)CCS[C@@H]1O[C@H](CO)[C@H](O)[C@H](O)[C@H]1O)NC(=O)[C@H](CC(C)C)NC(=O)[C@@H]1CCCN1C(=O)[C@H](CCCCN)NC(=O)CCS[C@@H]1O[C@H](CO)[C@H](O)[C@H](O)[C@H]1O)C(N)=O [GalBG1] ([Mpa](βGal)KPLK([Leu-Pro-Lys-X1])FKI-NH2) | 2.5±0.3 | -8.3 ± 0.4 | 0.7 ± 0.4 | 20.5 | 2.5 | 2100 ± 1000
